S1P3 agonist – S1P3 (human) receptor agonism; AID 373; hit rate 0.1% among 60,000; S1P3 NFAT-BLA reporter cells, FRET ratio; relative to 1 µM S1P, basal subtracted; activation, % at 4.5 µM; Q99500;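 active = activation above the screen-wide mean plus 3 SD, cut at about 4.5% in these data, passing the limit was not always enough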
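Measure – % activation relative to 1 µM S1P (100%), per plate · System – stable CHO line with human S1P3, Gα16, NFAT-BLA reporter · Timing – cells plated overnight, compound 4 h 37 °C, substrate 2 h RT · Technique – fluorescent BLA substrate, ex 405 nm, em 460/535 nm ratio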
M1 ag – M1 muscarinic receptor agonism; B-score at 10 µM; hit rate 3% among 64,000; AID 626; CHO-M1 cells, Fluo-4 calcium fluorescence, agonist mode; active compounds read high;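 active = fluorescence rise, raw or as B-score row- and column-corrected plate score, outside the 99.7% band of its plate's samples, either direction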
M1 antag – M1 muscarinic receptor (rat) antagonism; P08482; CHO-M1 cells, Fluo-4 calcium, ACh EC80 antagonist mode; active compounds read low; B-score at 10 µM; hit rate 3.4% among 64,000; AID 628;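 active = calcium fluorescence response, raw or row-and-column corrected B-score, differing from the plate sample mean either way at a set confidence level, mostly lower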
S1P1 ag-PAM – S1P1 (human) agonism or agonism potentiation; P21453; S1P1 CRE-bla cells, forskolin, beta-lactamase FRET, potentiator mode; S1P1 agonist co-added at EC20, 2 nM; 100% = saturating reference agonist, 0% = basal; activation, % at 9.5 µM; hit rate 0.57% among 56,000; AID 449;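 active = activation above a cutoff set at the mean activation of all tested compounds plus 3 SD, cut at about 54% in these data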;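 also: forskolin at 4 µM as EC80 and the EC20 agonist is SEW2871; 100% = SEW2871 at its EC100 plus forskolin at EC80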
D1 mod – allosterically modulates the human D1 dopamine receptor. P21728. HEK293 D1, CRE-luciferase, dopamine EC30 potentiation; actives deviate in either direction. B-score at 10 µM. hit rate 5.9% among 58,000. AID 641;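 active = luminescence count or its row- and column-corrected plate score outside the 99.7% band of the plate's sample wells, on either side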
Target sequence (P21728 whole entry, looked up): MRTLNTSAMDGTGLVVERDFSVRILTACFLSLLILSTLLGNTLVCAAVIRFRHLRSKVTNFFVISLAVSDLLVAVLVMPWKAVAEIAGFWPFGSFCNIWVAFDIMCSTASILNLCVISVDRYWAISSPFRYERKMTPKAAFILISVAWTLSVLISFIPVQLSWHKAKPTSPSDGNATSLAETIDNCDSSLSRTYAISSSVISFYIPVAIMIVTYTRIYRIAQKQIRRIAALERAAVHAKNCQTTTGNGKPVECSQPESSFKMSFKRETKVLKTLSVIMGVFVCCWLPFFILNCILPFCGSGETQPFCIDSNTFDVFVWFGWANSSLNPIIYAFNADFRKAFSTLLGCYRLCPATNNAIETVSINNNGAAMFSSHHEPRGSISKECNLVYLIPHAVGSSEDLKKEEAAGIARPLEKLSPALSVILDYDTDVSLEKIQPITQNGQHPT
M1 agonist conf – rat M1 muscarinic agonism, confirmation. shares compounds with M1 ag. CHO-M1 cells, Fluo-4 calcium fluorescence, agonist mode; actives lie on both sides. fluorescence change (max-min) at 10 µM. hit rate 19% among 1,700. AID 1488;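 active = fluorescence change differs from the solvent-only DMSO control mean at a set confidence level in both duplicate runs; inconclusive = differs from solvent-only control mean in just one of two runs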;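 also: an EC20 dose of acetylcholine follows compound addition during the same imaging run; raw fluorescence intensity difference in instrument units with no normalization to controls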
M4 agonist ctr – activates rat M4 receptor in counter-screen for M1 agonists; shares compounds with M1 ag; CHO M4/Gqi5 cells, Fluo-4 calcium fluorescence, agonist mode; actives lie on both sides; fluorescence change (max-min) at 10 µM; hit rate 9% among 1,700; AID 1741;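 active = fluorescence change differing from the plate's solvent-only control wells at 99.7% confidence in both duplicates, whether higher or lower; inconclusive = differs from solvent controls in only one of two duplicates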
* marks the source's active call; other numbers are inactive results; u = inconclusive; x = no result shown. Only some compounds are listed: those with a hit (about 11% of all), similar ones and a draw of the others.

SMILES	S1P3 agonist	M1 ag	M1 antag	S1P1 ag-PAM	D1 mod	M1 agonist conf	M4 agonist ctr
N#CC(C(=O)NCCc1ccccc1)c1nc2ccccc2nc1N1CCCCC1 (stereo not given)	-0.8	16.8*	-0.232	-3.7	-0.752	63.2*	121
c1cnc(N2CCN(Cc3c[nH]c4ccccc34)CC2)nc1	-0.8	-0.033	-1.83	7.9	-2.37	x	x
CC1CCCCN1C(=O)Nc1cccc(Cl)c1 (stereo not given)	-0.2	15.9*	-19.4*	-16.1	0.792	u	-59
Cn1cnc2c1c(=O)n(CC(O)CO)c(=O)n2C (stereo not given)	0.4	0.371	0.084	-6.3	-0.258	x	x
N#Cc1sc2nc(-c3ccccc3)cc(-c3ccco3)c2c1N	-2.0	15.3*	0.784	50.9	2.34	23.5	-11.2
Cc1nn(Cc2ccc(Cl)c(Cl)c2)c(C)c1NC(=O)c1cc(-c2ccc3c(c2)OCO3)on1	-2.1	4.14*	-1.89	-3.6	-0.797	31.1	-10.8
CCCSc1nnc(NC(=O)Nc2ccc(F)cc2)s1	-2.7	3.38*	-0.877	27.4	x	-7.23	-14.2
Cc1ccc(C2N(c3ccc(Cl)c(Cl)c3)C(=O)C3CCCN32)o1 (stereo not given)	-1.2	6.73*	-0.0165	-11.4	-1.36	u	-36.1
CC1(C)N(O)CC(c2cccs2)=[N+]1[O-]	-0.3	-0.191	0.0139	-20.1	x	x	x
C=C(C)Cn1c(COc2ccccc2)nnc1SCC(=O)O	-0.9	0.965	-0.361	x	0.664	x	x
CCOc1ccccc1N1CCN(c2nc3ccccc3nc2C(C#N)C(=O)OC)CC1 (stereo not given)	-3.7	7.69*	-1.13	2.9	-4.32*	u	-27.7
CC1CC(C)CN(C(=O)CSCC(=O)Nc2nc(-c3cccs3)cs2)C1 (stereo not given)	-0.3	-0.591	-0.0961	9.1	x	x	x
CCOC(=O)CC(=O)Nc1nc2ccccc2s1	-1.7	x	x	3.7	1.14	x	x
Cc1c(C(=O)NCCC2=CCCCC2)oc2ccc(S(=O)(=O)N3CCOCC3)cc12	x	15.4*	-2.93*	x	x	u	-54.1
CCC(C)c1ccc(O)c(NC(=O)c2ncn[nH]2)c1 (stereo not given)	-1.3	11.9*	0.78	x	0.176	-24*	-37.3
Cc1nc2[nH]c(=O)c3c(n2n1)NC1=C(C(=O)CC(C)(C)C1)C3c1ccc(F)cc1 (stereo not given)	-0.5	3.84*	0.00335	-16.2	-0.0967	9.92	4.35
O=C(Nc1ccccc1C(=O)NCc1cccnc1)c1ccco1	x	2.61	1.68	x	x	x	x
O=C(O)Cn1cnc2scc(-c3cccs3)c2c1=O	0.8	-0.00187	0.837	-2.5	0.799	x	x
O=c1nc2n(c3c4c(sc13)CCC4)CCC2	-0.8	0.577	-1.43	-10.0	-0.511	x	x
CCCCNc1cc(C)nc(NCc2ccccc2)n1	-1.5	6.43*	-3.25*	99.8	-4.36	-10.4	-21.7
O=C1CCC(=O)N1CNc1ccc(Oc2ccccc2)cc1	-0.7	-3.23*	0.479	17.8	0.0277	u	-51.7
COc1ccccc1N1CCN(c2ncnc3nc[nH]c23)CC1	-1.0	2.95*	0.0102	6.6	1.5	u	-39.7
Cn1c(=O)n(Cc2ccccc2)c(=O)c2c1nc(NCC1CCCO1)n2Cc1ccccc1 (stereo not given)	-3.3	-0.0917	-0.41	2.2	0.947	x	x
Cc1ccc(OCc2nnc(SCc3nc4ccccc4[nH]3)n2Cc2ccco2)cc1	-1.9	5.52*	-2.15	50.0	x	u	-54.8
CN(CC1CCCO1)S(=O)(=O)c1ccc(C(=O)Nc2nc(-c3ccccn3)cs2)cc1 (stereo not given)	0.0	9.57*	0.014	58.4	-2.04	-11.6	-32.4
SMILES	S1P3 agonist	M1 ag	M1 antag	S1P1 ag-PAM	D1 mod	M1 agonist conf	M4 agonist ctr
COC(=O)CSc1nnc(-c2ccncc2)n1N	x	4.49*	1.88	x	0.0276	u	-46.2
Cc1noc(C(=O)Nc2sc3c(c2C#N)CCC3)c1Cl	0.8	-3.6*	-0.678	-5.3	-0.588	2.95	-19.6
CC(=O)NCCc1ccc(S(=O)(=O)N2CCOCC2)cc1	-0.1	2.23*	0.747	-13.9	0.272	-2.97	-35.7
O=C(Nc1cccc(NC(=O)c2ccc(-c3cccc(Br)c3)o2)c1)c1ccco1	0.1	7.81*	-1.79	2.1	-3.37*	u	-73.8
O=C(CSc1nc(-c2ccco2)cc(C(F)(F)F)n1)NCCCn1ccnc1	-1.3	10.3*	-0.927	-23.3	0.0352	3.41	-1.98
COc1ccc(C(C)=O)c(Oc2nc(CN3CCOCC3)nc3scc(-c4cccs4)c23)c1	0.5	45*	-1.32	-24.9	0.721	-14.2	-47
COc1cc(C2C3=C(CC(C)(C)CC3=O)Nc3c2c(=O)[nH]c(=O)n3Cc2ccccc2)ccc1O (stereo not given)	x	-1.57	0.32	x	-0.288	x	x
O=C(Nc1ccc(Cl)cn1)C1CCCN1S(=O)(=O)c1ccccc1 (stereo not given)	-1.7	-0.00247	-0.425	-0.1	-0.465	x	x
COc1ccc(Cn2nnnc2C(C(C)C)N(Cc2ccco2)Cc2cccs2)cc1 (stereo not given)	-2.3	3.16*	-0.13	48.5	0.831	-6.41	u
COCCN1C(=O)C(CC(=O)Nc2ccc(C(C)=O)cc2)SC1=Nc1ccccc1 (stereo not given)	-1.9	3.86*	0.0454	-25.6	0.00331	u	-53.4
N#C/C(=C\c1ccc(O)c(O)c1)S(=O)(=O)c1ccccc1	-1.2	22*	0.516	-1.6	0.0412	33.4	14.8
CCOc1ccc2nc(N3CCC(C(=O)N4CCN(C(=O)c5ccco5)CC4)CC3)sc2c1	-0.4	2.83*	-0.371	-19.3	-0.483	u	-38.2
CCCCC(=O)Nc1cccc2c1C(=O)N(c1ccccc1)C2=O	-0.7	1.87	-0.398	-10.7	1.69	x	x
COc1cc(NC(=O)C2CC(=O)NC3=C2C(=O)CC(C)(C)C3)c(OC)cc1Cl (stereo not given)	0.5	15.8*	-0.0819	-22.5	x	-2.82	-46.6
COc1ccc(C)cc1S(=O)(=O)Nc1ccccc1C	-0.3	-0.0307	0.156	-40.4	-0.718	x	x
CCCCNC(=O)c1cn(C)c2ccc(S(=O)(=O)N3CCOCC3)cc2c1=O	-0.5	-0.0783	0.439	-6.5	-0.386	x	x
Cn1c(=O)n(C)c2cc(S(=O)(=O)NCCc3ccccc3)ccc21	0.4	-3.04*	-0.246	4.5	-0.418	-15.7	u
CN(C)CCOc1ccccc1Cc1ccccc1	-1.8	32.5*	-6.44*	-7.6	-4.53	-3.01	-30.4

High-throughput results (PubChem)
